Most compounds without a hit are left out; they make up all but 4.6% or so of the library.
NF-kB neuron act: activators of NF-kB expression in neurons, primary screen, cell-based, HTS | human neuronal cells, NF-kB reporter expression; hits give high values | fold change at 12.5 µM | hit rate 1.6% among 190,000; in the data active = fold change above about 3.3
STAT1 activator: STAT1 signaling activators, primary screen, cell-based, HTS, luciferase reporter; hit rate 2.6% among 200,000; NIH 3T3 STAT1-luciferase reporter, IFN-gamma, luminescence; 100% = IFN-gamma alone, no compound; activation (% of control), % at 5.5 µM;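 active = activation above the screen-wide mean activation plus 3 SD, cut at about 130% in these data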
APP 5'UTR act: activators of APP 5'UTR luciferase reporter, primary screen, SH-SY5Y cells | SH-SY5Y APP 5'UTR luciferase reporter, luminescence; zero percent = DMSO vehicle wells | activation, % at 2 µM | hit rate 1% among 190,000 | AID 1276, 2008;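 active = activation above a set limit, based on mean plus 3 SD of controls, cut at about 140% in these data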
Mdm2 ligase inh: MDM2-luciferase reporter signal enhancers, primary screen, MDM2 E3 ligase inhibitor project, cell-based, luminescence, 1536-well | E3 ubiquitin-protein ligase Mdm2 (Homo sapiens), Q00987 | cell-based MDM2 ubiquitination luciferase reporter, 2 h; 0 = plate control, 100 = twice control, blank-subtracted | signal enhancement, % at 5 µM | hit rate 0.11% among 210,000;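 active = signal enhancement of 30% or more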;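 also: luminescence tracks abundance of the self-degrading MDM2-luciferase fusion protein; higher signal means inhibition of MDM2 E3 ligase activity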
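System: stable MDM2–luciferase fusion reporter cells / Input: 2000 cells seeded into each well / Schedule: 4 h settle plus 2 h compound, 37 °C / Compound: single-point 5 µM / Buffer or medium: cells held in DMEM / Benchmarks: control and blank well means / Evaluation: percent signal gain over controls, blank-subtracted / Measured by: luciferase luminescence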
Wee1 stabilizer: Wee1 degradation inhibitors, primary screen, cell-based, HeLa, Wee1K328M-luciferase, luminescence; HeLa Luc-Wee1K328M stability; 100% = proteasome inhibitor MG132 effect; hit rate 1.2% among 220,000; reporter increase, % at 5 µM; AID 1321, 2008; Wee1-like protein kinase (Homo sapiens), P30291;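 active = activation above the mean of all tested compounds plus 3 SD, set per screening run, cut at about 8.8% in these data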;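 also: cells exposed to compound for 20 h before luminescence read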
p97 ATPase inh: inhibitors of human p97 ATPase, primary screen, biochemical | recombinant p97 ATPase, Kinase-Glo ATP luminescence, 3 h | inhibition, % at 8 µM | hit rate 0.42% among 220,000 | AID 1481, 2009; in the data active = inhibition above about 15%
Target sequence (P55072 whole entry, looked up): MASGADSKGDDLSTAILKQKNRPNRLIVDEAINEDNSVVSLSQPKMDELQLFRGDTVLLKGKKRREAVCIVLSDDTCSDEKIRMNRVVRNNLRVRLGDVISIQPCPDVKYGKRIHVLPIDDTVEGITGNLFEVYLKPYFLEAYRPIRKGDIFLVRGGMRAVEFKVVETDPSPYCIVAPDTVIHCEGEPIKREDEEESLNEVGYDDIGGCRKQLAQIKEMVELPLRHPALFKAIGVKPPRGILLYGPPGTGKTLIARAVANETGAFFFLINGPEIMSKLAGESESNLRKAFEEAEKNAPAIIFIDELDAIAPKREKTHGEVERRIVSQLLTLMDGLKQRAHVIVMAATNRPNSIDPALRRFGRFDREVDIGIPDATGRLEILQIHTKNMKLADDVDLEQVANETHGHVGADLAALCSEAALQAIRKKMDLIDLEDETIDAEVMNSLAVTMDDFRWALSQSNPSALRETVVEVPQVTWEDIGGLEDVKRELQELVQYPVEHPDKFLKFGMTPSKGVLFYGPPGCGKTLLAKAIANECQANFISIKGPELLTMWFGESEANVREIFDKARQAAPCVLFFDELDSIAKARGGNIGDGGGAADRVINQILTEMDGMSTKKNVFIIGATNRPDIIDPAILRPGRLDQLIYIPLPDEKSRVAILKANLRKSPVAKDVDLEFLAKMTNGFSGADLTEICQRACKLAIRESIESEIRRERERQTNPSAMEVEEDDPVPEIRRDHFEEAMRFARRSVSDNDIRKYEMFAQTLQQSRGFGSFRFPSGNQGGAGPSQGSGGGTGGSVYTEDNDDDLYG
STAT1 act conf: STAT1 signaling activators, confirmation, cell-based, HTS, luciferase reporter; shares compounds with STAT1 activator; NIH 3T3 STAT1-luciferase reporter, IFN-gamma potentiation, luminescence; 100% = IFN-gamma EC80 alone, no compound; activation (% of control), % at 5.7 µM; hit rate 97% among 1,200;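 active = activation above a set limit carried over from the earlier primary STAT1 screen, cut at about 140% in these data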
NFkB act STAT1ct: NF-kB reporter activators, TNF-alpha stimulated, counter-screen for STAT1 activator project, cell-based, HEK293T, luciferase luminescence; hit rate 43% among 1,200; shares compounds with STAT1 activator; 100% = TNF-alpha with vehicle only; activation (% of control), % at 5.7 µM;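 active = activation above the mean of solvent-only control wells plus 3 SD, set per campaign, cut at about 130% in these data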;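 also: TNF-alpha given at a submaximal dose yielding about 80% of full reporter signal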
STAT3 act 2: STAT3 reporter activation by STAT1 hits, confirmation, counter-screen for STAT1 activator project, U3A cells, luciferase, luminescence; shares compounds with STAT1 activator; IL-6; cells lack STAT1; 100 = IL-6 alone, no compound effect; activation (% of control), % at 5.7 µM; hit rate 46% among 1,200; AID 1316, 2008;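 active = activation above the solvent-only control well mean plus 3 SD, set per plate batch, cut at about 110% in these data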;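 also: higher means more STAT3 reporter activation so hits are non-selective activators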
Each line names hits and unclear results; the compound was inactive in the other large screens (follow-up assays come after a bar, where shown).

Cc1ccc(-c2cc(N)n(-c3ccccc3)n2)cc1	NF-kB neuron act 4.67, STAT1 activator 153.5 | STAT1 act conf 172.6 | NFkB act STAT1ct inactive | STAT3 act 2 inactive
Cc1nc2ccc(Cl)cc2nc(C)/c1=N\O	STAT1 activator 151.9, APP 5'UTR act 158.2 | STAT1 act conf 144.1 | NFkB act STAT1ct inactive | STAT3 act 2 119.7
O=C(c1cc(-c2ccc(Cl)c(Cl)c2)on1)N1CCCCC1	STAT1 activator 159.3 | STAT1 act conf 187.7 | NFkB act STAT1ct 136.6 | STAT3 act 2 113.5
CC(=O)Nc1ccc(-c2csc(Nc3cccc(C)n3)n2)cc1	NF-kB neuron act 6.15, STAT1 activator 159.9, APP 5'UTR act 167.6 | STAT1 act conf 183.9 | NFkB act STAT1ct inactive | STAT3 act 2 inactive
CCOc1ccccc1NC(=O)Nc1ccon1	none (no result: NF-kB neuron act, STAT1 activator, APP 5'UTR act)
COC(=O)C(Sc1nc(C)cc(C)c1C#N)c1ccccc1 (centres undefined)	none
Cc1[nH]nc(Nc2ccccc2)c1[N+](=O)[O-]	none
COc1cc(C2C(C(C)=O)=C(O)C(=O)N2c2ccc(Br)cn2)ccc1O (centres undefined)	none
COc1cc(/C=N\Nc2nc3ccccc3[nH]2)cc(OC)c1OC	none
CCOc1ccc(C(=O)N/N=C/c2c(C)[nH]c(=O)[nH]c2=O)cc1	none (no result: NF-kB neuron act, STAT1 activator, APP 5'UTR act)
N#CC1(c2ccc(NC(=O)c3ccccc3F)cc2)CCCC1	NF-kB neuron act 10.7, STAT1 activator 161.3, APP 5'UTR act 144.6 | STAT1 act conf 228.3 | NFkB act STAT1ct inactive | STAT3 act 2 inactive
CCOC(=O)c1c(NC(N)=O)sc(C)c1C	none
Cc1ccc(NCC(=O)N/N=C\c2ccc[nH]2)cc1	none (no result: NF-kB neuron act, STAT1 activator, APP 5'UTR act)
CC(C)(C)N=C1NN=C(c2cc3ccccc3o2)CS1	STAT1 activator 169.3 | STAT1 act conf 207.2 | NFkB act STAT1ct inactive | STAT3 act 2 inactive
O=C(Nc1ccc(Br)cc1)C1OCCc2ccccc21 (centres undefined)	none (no result: NF-kB neuron act, STAT1 activator, APP 5'UTR act, Mdm2 ligase inh)
N/C(=N\OC(=O)COc1ccccc1Cl)c1ccccn1	NF-kB neuron act 7.3, STAT1 activator 178.0, APP 5'UTR act 201.4 | STAT1 act conf 207.4 | NFkB act STAT1ct 139.4 | STAT3 act 2 115.6
O=C1c2ccccc2C(=O)N1Cc1cc(-c2ccccc2)no1	none
C/C(=N\NC(=O)c1ccco1)c1ccc(NC(=O)c2cccs2)cc1	STAT1 activator 154.2 | STAT1 act conf inactive | NFkB act STAT1ct inactive | STAT3 act 2 inactive
C=CCNc1nc(-c2ccc(Cl)cc2)cs1	NF-kB neuron act 7.48, STAT1 activator 182.0, APP 5'UTR act 165.8 | STAT1 act conf 214.6 | NFkB act STAT1ct 140.5 | STAT3 act 2 inactive
N/C(=N\OC(=O)COc1ccc(Cl)cc1Cl)c1ccncc1	NF-kB neuron act 6.23, STAT1 activator 154.6, APP 5'UTR act 175.4 | STAT1 act conf 206.4 | NFkB act STAT1ct 146.4 | STAT3 act 2 123.7
CCN(CC)c1ccc(NC(=O)c2ccccc2F)cc1	NF-kB neuron act 6.08, STAT1 activator 163.5, Wee1 stabilizer 9.2 | STAT1 act conf 192.3 | NFkB act STAT1ct inactive | STAT3 act 2 inactive
Cc1cccc(-c2cc(N)n(-c3ccccc3)n2)c1	NF-kB neuron act 5.48, STAT1 activator 173.9, APP 5'UTR act 152.4 | STAT1 act conf 185.2 | NFkB act STAT1ct 144.8 | STAT3 act 2 112.8
COc1ccc(-c2cc(=O)c3ccccc3s2)cc1	NF-kB neuron act 5.62, STAT1 activator 179.0 | STAT1 act conf 222.9 | NFkB act STAT1ct 136.3 | STAT3 act 2 119.5
NC(=O)c1ccccc1OCC(=O)Nc1ccc(Cl)c(Cl)c1	none (no result: NF-kB neuron act, STAT1 activator, APP 5'UTR act)
Cc1ccc(/C=[N+](\[O-])c2ccc(N(C)C)cc2)c2nsnc12	STAT1 activator 162.5 (no result: NF-kB neuron act) | STAT1 act conf 199.0 | NFkB act STAT1ct 136.8 | STAT3 act 2 inactive
CCc1ccc(-c2cc(N)n(-c3ccccc3)n2)cc1	NF-kB neuron act 10.6, STAT1 activator 172.2, APP 5'UTR act 241.8 | STAT1 act conf 194.6 | NFkB act STAT1ct 145.6 | STAT3 act 2 inactive
CC(=O)c1ccc(NC(=O)/C(Cl)=C/c2ccccc2)cc1	NF-kB neuron act 6.42, STAT1 activator 153.8, APP 5'UTR act 167.8 | STAT1 act conf 199.6 | NFkB act STAT1ct inactive | STAT3 act 2 115.2
C/C(=N/NC(=O)CCCOc1ccc(Cl)cc1Cl)c1ccc(C)o1	none
c1ccc(-n2nnc(-c3cccnc3)n2)cc1	STAT1 activator 151.6 (no result: Mdm2 ligase inh) | STAT1 act conf 164.6 | NFkB act STAT1ct inactive | STAT3 act 2 inactive
NS(=O)(=O)c1ccc(N/C=C\C(=O)c2ccc(F)cc2)cc1	STAT1 activator 156.5 | STAT1 act conf 188.3 | NFkB act STAT1ct inactive | STAT3 act 2 114.6
Cc1cccc(-n2nnc(C(=O)Nc3ccc(F)cc3)c2N)c1	NF-kB neuron act 5.07, STAT1 activator 168.2 | STAT1 act conf 196.0 | NFkB act STAT1ct inactive | STAT3 act 2 inactive
C=CCNc1nc(-c2ccc([N+](=O)[O-])cc2)cs1	NF-kB neuron act 3.96, STAT1 activator 151.1 | STAT1 act conf 194.3 | NFkB act STAT1ct 135.8 | STAT3 act 2 inactive
CC(=O)Nc1cccc(-c2csc(Nc3ccc(C)cn3)n2)c1	NF-kB neuron act 7.59, STAT1 activator 216.8, APP 5'UTR act 206.1 | STAT1 act conf 329.1 | NFkB act STAT1ct 139.4 | STAT3 act 2 inactive
C#CCSc1nnnn1-c1cccc(Cl)c1	none (no result: NF-kB neuron act, STAT1 activator, APP 5'UTR act)
Cc1cccc(NC(=O)NC(C)C(c2ccccc2)N2CCN(C)CC2)c1 (centres undefined)	none
O=C(Nc1ccc(N2CCOCC2)cc1)Nc1ccc2nc(-c3ccco3)c(-c3ccco3)nc2c1	none
COC(=O)c1ccc(Oc2nc(C)cc(Oc3ccccc3)n2)cc1	none
C=CCO/N=C(/CCC)C1=C(N)CC(C)(C)CC1=O	none

Assay outcomes (PubChem BioAssay)
